STAT1 inh = STAT1 signaling inhibition | hit rate 0.35% among 200,000 | NIH 3T3 STAT1-luciferase reporter, IFN-gamma, luminescence | inhibition, % at 5.5 µM;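 active = inhibition above a set limit, the mean inhibition across all tested compounds plus 3 SD, cut at about 34% in these data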;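 also: 0% = IFN-gamma with DMSO and 100% = IFN-gamma with 300 µM nifuroxazide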
Platelet DG rel = platelet dense granule release activity; hit rate 0.22% among 300,000; inhibition, %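 (compounds screened at 7.5 µM in platelet-rich plasma)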; human platelet-rich plasma, SFLLRN dense granule ATP release, luminescence;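 active = mean replicate score, as percent of positive control, at or above 50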
STAT3 inh-1 = inhibitors of IL-6 induced STAT3 signaling. U3A cells, IL-6 STAT3-luciferase reporter, luminescence; host cell line lacks STAT1. inhibition, % at 5.5 µM. hit rate 0.89% among 190,000. AID 862;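 active = inhibition above the mean inhibition across all screened compounds plus 3 SD, cut at about 44% in these data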;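 also: 0% = DMSO only wells and 100% = 100 µM nifuroxazide control wells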
H9c2 TAG inh = reduces triacylglycerol accumulation in H9c2 cells. hit rate 0.66% among 230,000. inhibition, % at 12.5 µM. Nile Red lipid (TAG) fluorescence; cells loaded with 200 µM oleic acid;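 active = pattern-corrected inhibition of lipid staining of at least 50% with the nuclear-stain viability signal not falling by more than 50%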;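 also: 0% = DMSO wells and 100% = triacsin C control wells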
Hep lipid drop = modulators of hepatic lipid droplet formation | AML12 mouse hepatocytes, oleate lipid droplets, BODIPY imaging | inhibition, % at 6.5 µM | hit rate 0.4% among 240,000 | AID 1656;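 active = lipid droplet intensity inhibited by at least 50%, with more than 500 cells counted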
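Material – AML12 mouse liver cells · Also added – oleate loading, 100 µM · Compound dosing – 6.5 µM single-point dosing · Times – overnight treatment with compound plus oleate · Measured by – fluorescence imaging, 20x objective, two fields per well · Read-out – percent inhibition of filter-corrected integrated lipid droplet intensity per well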
PPC-1+TRAIL kill = compounds killing PPC-1 cancer cells with TRAIL present (potentiator screen, no TRAIL-free arm). PPC-1 cells + TRAIL, ATPLite viability luminescence. cell killing (% activity), % at 4 µM or 5 µM. hit rate 0.41% among 220,000;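 active = cell killing above 50% in the first pass at 4 µM, then a duplicate retest at 5 µM averaging 50% or more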;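 also: plate controls were cells with TRAIL plus DMSO for no effect and medium-only wells lacking cells for full effect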
STAT3 inh-2 = STAT3 inhibition, confirmation assay; shares compounds with STAT3 inh-1; U3A cells, IL-6 STAT3 luciferase reporter, luminescence; cell line lacks STAT1; inhibition, % at 5.7 µM; hit rate 45% among 1,200;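 active = inhibition above the hit cutoff computed for the primary STAT3 screen, cut at about 44% in these data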;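 also: 0% = IL-6 plus DMSO and 100% = IL-6 plus nifuroxazide control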
NFkB inh 2 = inhibits NF-kappaB, counter-screen to STAT3 inhibitors; HEK293T NF-kB luciferase reporter, TNF-alpha induced; shares compounds with STAT3 inh-1; hit rate 36% among 1,200; AID 1308; inhibition, % at 5.7 µM;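 active = inhibition above the mean of solvent-only control wells plus 3 SD, cutoff set per campaign, cut at about 13% in these data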;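 also: 0% = TNF-alpha with DMSO and 100% = TNF-alpha with MG high control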
STAT1 inh 2 = counter-screen for STAT3 inhibitors: STAT1 inhibition | shares compounds with STAT3 inh-1 | NIH 3T3 STAT1-luciferase reporter, IFN-gamma induced, luminescence | inhibition, % at 5.7 µM | hit rate 27% among 1,200 | AID 1317;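 active = inhibition above the mean plus 3 SD of solvent-only control wells, limit set per screening run, cut at about 16% in these data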;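 also: 0% = DMSO with IFN-gamma and 100% = nifuroxazide control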
Active calls of the source: *; x = no result shown. In the library only some 1.5% were active in any assay of this set; here they are far more common.

SMILES	STAT1 inh	Platelet DG rel	STAT3 inh-1	H9c2 TAG inh	Hep lipid drop	PPC-1+TRAIL kill	STAT3 inh-2	NFkB inh 2	STAT1 inh 2
COc1cc(CSc2nnnn2-c2ccc(C)cc2)cc(OC)c1OC	22	1	69*	x	-17	-4	70*	26*	22*
COc1ccccc1NC(=O)Cc1nn(C)c(=O)c2ccccc12	24	4	54*	-46	-12	7	54*	13*	18*
Cc1nc(NC(=O)/C=C/c2ccco2)sc1C	-49	-4	45*	x	-3	7	36	-21	-64
CCOC(=O)c1c(C)[nH]c(C(=O)OC(C)C(=O)Nc2ccc(C)cc2)c1C (stereo unspecified)	x	x	x	-11	x	x	x	x	x
COC(=O)c1ccccc1NC(=O)CNc1cc(OC)c(OC)cc1C	24	1	51*	x	-36	5	65*	18*	26*
CCC(=O)c1ccc(OCC(O)Cn2c(C)nc3ccccc32)cc1 (stereo unspecified)	30	x	64*	-75	-21	10	53*	14*	20*
CC(C)c1ccc(NC(=O)C2CCCCC2C(=O)O)cc1 (stereo unspecified)	2	-10	50*	x	9	7	14	2	1
COc1cc(NC(=O)c2cccc3c(-c4cnn(C)c4)coc23)cc(OC)c1OC	x	x	x	-9	x	x	x	x	x
O=c1oc2ccccc2cc1-c1nc2c(s1)CCCC2	31	4	74*	x	x	24	48*	31*	-39
Cc1ccc(S(=O)(=O)N2[C@@H](c3ccc(Br)cc3)C(C(=O)O)=CC[C@H]2c2cccs2)cc1	x	x	x	11	x	x	x	x	x
COC(=O)c1ccc(NC(=O)c2ccc(N(C)S(C)(=O)=O)cc2)cc1	0	15	52*	x	11	11	39	2	-8
O=C(COC(=O)c1n[nH]c2ccccc12)Nc1ccc(S(=O)(=O)N2CCCC2)cc1	4	x	71*	2	-16	10	51*	6	9
COc1ccc(-c2coc3c(C(=O)NCC(C)C)cccc23)c(C)c1	x	x	x	-18	x	x	x	x	x
C/C(Sc1nnc(Cc2ccccc2)o1)=C(\O)c1ccccc1	x	x	x	-12	x	x	x	x	x
Cc1ccc(C(=O)Nc2ccc(Cl)cn2)cc1	-25	-3	56*	x	x	36	13	-16	-107
Cc1nn(-c2ccccc2)c2nc(C(Cl)(Cl)Cl)[nH]c(=O)c12	x	4	x	-4	-5	0	x	x	x
c1ccc(CCNc2ncnc3ccccc23)cc1	-3	-2	90*	-30	-8	17	83*	23*	-23
O=C(/C=C/c1ccccc1Cl)Nc1cccc(O)c1	32	39	64*	x	-18	45	24	14*	17*
CC(C)(C)NC(=O)CN(C(=O)CCC(=O)Nc1nccs1)c1ccccc1F	x	x	x	0	x	x	x	x	x
CCCNC(=O)c1cc(C2CCCN(C(=O)C3CCCCC3)C2)on1 (stereo unspecified)	x	x	x	-5	x	x	x	x	x
O=C(O)COc1ccc(NC(=O)c2ccc3c(c2)C(=O)N(CC2CCCO2)C3=O)cc1 (stereo unspecified)	x	x	x	-5	x	x	x	x	x
CCCOc1ccccc1C1CC(=O)NC2=C1C(=O)CCC2 (stereo unspecified)	-20	6	14	32	x	8	x	x	x
C[n+]1c2n(c3ccccc31)N=C(c1cc(C(C)(C)C)c(O)c(C(C)(C)C)c1)CS2	18	-13	79*	29	-94	36	79*	37*	-3
COc1cccc(NC(=S)NC(Cc2ccccc2)c2ccccc2)c1 (stereo unspecified)	x	x	x	-28	x	x	x	x	x
O=C(Nc1cccc(S(=O)(=O)Nc2ccc(Cl)cc2)c1)c1ccc(Cl)nc1	28	10	79*	-16	-6	1	81*	27*	23*
COc1ccc(CC(=O)Nc2ccc(-c3noc(-c4ccccc4OC)n3)cc2)cc1	-5	1	20	x	-24	-32	x	x	x
COc1ccc(/C=C2/C(=O)N(c3ccccc3)N=C2C)cc1OC	x	2	x	3	-7	x	x	x	x

Compound activity deposited in PubChem by several laboratories.
